Active and inactive are the calls of the source.

Experiment [1] concerns the target Serine/threonine-protein kinase pim-3 (Homo sapiens, UniProt Q86V86). Put plainly: Binding affinity to PIM3 assessed as change in thermal denaturation at 10 uM by thermal stability shift assay. In short, it runs like this:
(§1)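 Each compound was screened across a kinase panel by thermal stability shift assay. The read-out was the shift in protein melting temperature (ΔTm, in °C) relative to the unliganded kinase. A ΔTm of 4.0 °C served as the hit cutoff.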

Experiment [2] has as its target Ribosomal protein S6 kinase alpha-1 (Homo sapiens) (UniProt Q15418). Put plainly: Binding affinity to RSK1 assessed as change in thermal denaturation at 10 uM by thermal stability shift assay.
For experiment [3], the target named is T1, Serine/threonine-protein kinase 17A (Homo sapiens) (UniProt Q9UEE5).
T1 sequence (whole entry): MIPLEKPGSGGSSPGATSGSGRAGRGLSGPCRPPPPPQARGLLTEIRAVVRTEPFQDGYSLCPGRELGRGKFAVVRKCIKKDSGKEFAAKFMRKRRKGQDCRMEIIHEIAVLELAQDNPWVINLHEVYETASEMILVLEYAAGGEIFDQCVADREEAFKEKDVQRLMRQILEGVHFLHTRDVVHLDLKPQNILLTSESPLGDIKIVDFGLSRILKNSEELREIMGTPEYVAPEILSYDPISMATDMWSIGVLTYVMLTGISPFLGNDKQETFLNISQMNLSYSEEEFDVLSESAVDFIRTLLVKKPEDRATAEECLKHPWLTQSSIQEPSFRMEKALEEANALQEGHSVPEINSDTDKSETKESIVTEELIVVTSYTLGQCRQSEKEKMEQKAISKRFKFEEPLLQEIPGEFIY
As to the kind of experiment: Binding affinity to DRAK1 assessed as change in thermal denaturation at 10 uM by thermal stability shift assay. In short, it runs like this:
as §1

In experiment [4] the target is BMP-2-inducible protein kinase (Homo sapiens) (UniProt Q9NSY1). As to the kind of experiment: Binding affinity to BIKE assessed as change in thermal denaturation at 10 uM by thermal stability shift assay. In short, it runs like this: as §1
The target in experiment [5] is AP2-associated protein kinase 1 (Homo sapiens) (UniProt Q2M2I8). As to the kind of experiment: Binding affinity to AAK1 assessed as change in thermal denaturation at 10 uM by thermal stability shift assay. A digest of the protocol: as §1
Experiment [6] has as its target Dual specificity protein kinase CLK4 (Homo sapiens) (UniProt Q9HAZ1). As to the kind of experiment: Binding affinity to CLK4 assessed as change in thermal denaturation at 10 uM by thermal stability shift assay. A digest of the protocol:
as §1

Experiment [7] can be described thus: Binding affinity to RSK4beta assessed as change in thermal denaturation at 10 uM by thermal stability shift assay. In short, it runs like this: as §1
Experiment [8] addresses Serine/threonine-protein kinase pim-1 (Homo sapiens, UniProt P11309). As to the kind of experiment: Binding affinity to PIM1 assessed as change in thermal denaturation at 10 uM by thermal stability shift assay. A digest of the protocol: as §1
For experiment [9], the target named is Serine/threonine-protein kinase pim-2 (Homo sapiens, UniProt Q9P1W9). As to the kind of experiment: Binding affinity to PIM2 assessed as change in thermal denaturation at 10 uM by thermal stability shift assay. In short, it runs like this:
as §1

Experiment [10] addresses Death-associated protein kinase 3 (Homo sapiens) (UniProt O43293). As to the kind of experiment: Binding affinity to N-terminus His6-tagged DAPK3 expressed in Escherichia coli BL21 (DE3) cells coexpressing pCOEX assessed as change in thermal denaturation at 10 uM by thermal stability shift assay. A digest of the protocol:
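DAPK3 was expressed in E. coli grown in TB with kanamycin and chloramphenicol at 37 °C, cooled to 25 °C, and induced with 0.5 mM IPTG. Binding was read as thermal-shift ΔTm in °C.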

The target of experiment [11] is TGF-beta receptor type-2 (Homo sapiens) (UniProt P37173). Put plainly: Binding affinity to TGFBR2 assessed as change in thermal denaturation at 10 uM by thermal stability shift assay. In short, it runs like this: as §1
Experiment [12] concerns the target Receptor-type tyrosine-protein kinase FLT3 (Homo sapiens) (UniProt P36888). As to the kind of experiment: Inhibition of FLT3 using ATP as substrate.
Experiment [13] concerns the target Platelet-derived growth factor receptor alpha (Homo sapiens) (UniProt P16234). As to the kind of experiment: Inhibition of PDGFRalpha using ATP as substrate.

Sequence of Ribosomal protein S6 kinase alpha-1 (Homo sapiens) (Q15418 whole entry, looked up): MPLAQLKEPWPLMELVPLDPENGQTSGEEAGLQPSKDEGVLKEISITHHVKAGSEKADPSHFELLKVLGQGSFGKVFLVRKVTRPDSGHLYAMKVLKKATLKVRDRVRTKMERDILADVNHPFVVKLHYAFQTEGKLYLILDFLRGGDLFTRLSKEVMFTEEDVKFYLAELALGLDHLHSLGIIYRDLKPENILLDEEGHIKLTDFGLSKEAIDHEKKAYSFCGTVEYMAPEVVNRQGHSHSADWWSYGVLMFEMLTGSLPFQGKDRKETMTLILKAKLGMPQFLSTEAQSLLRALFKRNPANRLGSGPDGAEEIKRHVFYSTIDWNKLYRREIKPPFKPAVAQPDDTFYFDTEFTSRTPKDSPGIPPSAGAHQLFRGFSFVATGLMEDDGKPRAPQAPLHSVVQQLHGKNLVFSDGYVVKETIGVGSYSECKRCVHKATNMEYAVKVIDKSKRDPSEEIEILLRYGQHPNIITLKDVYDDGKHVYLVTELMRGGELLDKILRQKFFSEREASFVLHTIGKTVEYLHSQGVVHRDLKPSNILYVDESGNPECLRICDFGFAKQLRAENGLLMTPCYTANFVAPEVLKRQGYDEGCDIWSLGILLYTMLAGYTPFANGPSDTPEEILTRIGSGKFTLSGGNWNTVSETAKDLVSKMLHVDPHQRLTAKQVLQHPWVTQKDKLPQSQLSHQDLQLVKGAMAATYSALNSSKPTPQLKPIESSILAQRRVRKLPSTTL
Sequence of BMP-2-inducible protein kinase (Homo sapiens) (Q9NSY1 whole entry, looked up): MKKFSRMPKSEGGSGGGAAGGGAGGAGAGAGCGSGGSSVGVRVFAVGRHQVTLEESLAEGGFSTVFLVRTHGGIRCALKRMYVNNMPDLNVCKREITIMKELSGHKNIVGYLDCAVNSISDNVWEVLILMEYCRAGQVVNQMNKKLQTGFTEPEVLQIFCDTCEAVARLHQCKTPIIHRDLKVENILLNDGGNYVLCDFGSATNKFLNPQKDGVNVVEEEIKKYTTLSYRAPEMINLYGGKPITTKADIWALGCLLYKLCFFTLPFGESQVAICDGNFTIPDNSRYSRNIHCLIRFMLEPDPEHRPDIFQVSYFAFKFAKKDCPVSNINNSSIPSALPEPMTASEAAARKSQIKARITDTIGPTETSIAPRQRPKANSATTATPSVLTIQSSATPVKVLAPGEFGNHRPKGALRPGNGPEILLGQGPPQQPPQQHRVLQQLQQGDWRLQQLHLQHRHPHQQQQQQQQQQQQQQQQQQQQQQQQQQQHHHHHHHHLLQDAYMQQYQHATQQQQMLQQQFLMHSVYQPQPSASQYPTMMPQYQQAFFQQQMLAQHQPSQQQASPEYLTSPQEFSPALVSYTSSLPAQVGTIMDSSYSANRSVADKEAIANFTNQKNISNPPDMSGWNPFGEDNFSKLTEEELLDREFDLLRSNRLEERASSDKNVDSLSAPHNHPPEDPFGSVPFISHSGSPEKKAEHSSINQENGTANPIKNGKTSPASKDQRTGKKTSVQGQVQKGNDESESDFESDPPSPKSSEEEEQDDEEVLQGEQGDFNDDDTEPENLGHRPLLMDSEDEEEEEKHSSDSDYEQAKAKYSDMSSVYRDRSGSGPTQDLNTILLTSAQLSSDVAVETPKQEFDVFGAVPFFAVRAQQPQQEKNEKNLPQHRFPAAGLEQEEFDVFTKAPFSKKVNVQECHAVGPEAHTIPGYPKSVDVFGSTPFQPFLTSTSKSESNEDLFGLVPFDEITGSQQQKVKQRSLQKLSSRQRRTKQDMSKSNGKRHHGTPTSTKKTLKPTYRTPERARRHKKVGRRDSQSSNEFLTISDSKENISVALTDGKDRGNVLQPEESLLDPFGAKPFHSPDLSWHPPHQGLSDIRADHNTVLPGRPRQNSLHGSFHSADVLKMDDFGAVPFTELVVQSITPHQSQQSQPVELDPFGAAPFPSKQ
Sequence of Dual specificity protein kinase CLK4 (Homo sapiens) (Q9HAZ1 whole entry, looked up): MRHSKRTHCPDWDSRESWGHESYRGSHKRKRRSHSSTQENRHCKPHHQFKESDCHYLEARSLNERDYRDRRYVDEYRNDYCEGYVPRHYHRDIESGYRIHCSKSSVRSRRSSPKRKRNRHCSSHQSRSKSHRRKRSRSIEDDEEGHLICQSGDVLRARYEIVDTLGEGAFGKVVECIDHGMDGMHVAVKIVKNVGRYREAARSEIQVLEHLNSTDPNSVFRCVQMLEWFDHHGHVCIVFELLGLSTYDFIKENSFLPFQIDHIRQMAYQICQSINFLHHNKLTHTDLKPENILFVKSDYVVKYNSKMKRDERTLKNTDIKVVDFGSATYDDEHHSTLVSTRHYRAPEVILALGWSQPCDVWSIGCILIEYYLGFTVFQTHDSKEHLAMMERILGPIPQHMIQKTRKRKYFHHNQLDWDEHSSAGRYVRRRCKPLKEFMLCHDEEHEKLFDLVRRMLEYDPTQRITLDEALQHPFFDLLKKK
Sequence of Serine/threonine-protein kinase pim-2 (Q9P1W9 whole entry, looked up): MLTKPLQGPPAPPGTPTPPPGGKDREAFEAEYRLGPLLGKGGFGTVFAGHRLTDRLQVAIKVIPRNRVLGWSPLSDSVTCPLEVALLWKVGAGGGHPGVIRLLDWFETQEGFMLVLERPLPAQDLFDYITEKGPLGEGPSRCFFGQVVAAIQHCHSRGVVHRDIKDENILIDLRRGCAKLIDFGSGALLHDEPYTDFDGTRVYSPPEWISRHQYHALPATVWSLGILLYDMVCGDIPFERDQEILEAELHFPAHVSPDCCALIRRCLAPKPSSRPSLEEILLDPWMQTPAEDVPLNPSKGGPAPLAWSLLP
Sequence of Serine/threonine-protein kinase pim-1 (P11309 whole entry, looked up): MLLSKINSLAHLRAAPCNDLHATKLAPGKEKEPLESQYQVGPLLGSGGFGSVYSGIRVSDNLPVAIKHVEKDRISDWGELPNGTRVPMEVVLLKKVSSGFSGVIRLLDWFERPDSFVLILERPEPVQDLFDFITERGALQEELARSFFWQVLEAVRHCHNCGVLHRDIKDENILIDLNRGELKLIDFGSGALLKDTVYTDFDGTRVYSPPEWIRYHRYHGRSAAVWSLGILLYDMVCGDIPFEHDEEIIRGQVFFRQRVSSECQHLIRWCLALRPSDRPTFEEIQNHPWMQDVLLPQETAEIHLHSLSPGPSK
Sequence of Death-associated protein kinase 3 (Homo sapiens) (O43293 whole entry, looked up): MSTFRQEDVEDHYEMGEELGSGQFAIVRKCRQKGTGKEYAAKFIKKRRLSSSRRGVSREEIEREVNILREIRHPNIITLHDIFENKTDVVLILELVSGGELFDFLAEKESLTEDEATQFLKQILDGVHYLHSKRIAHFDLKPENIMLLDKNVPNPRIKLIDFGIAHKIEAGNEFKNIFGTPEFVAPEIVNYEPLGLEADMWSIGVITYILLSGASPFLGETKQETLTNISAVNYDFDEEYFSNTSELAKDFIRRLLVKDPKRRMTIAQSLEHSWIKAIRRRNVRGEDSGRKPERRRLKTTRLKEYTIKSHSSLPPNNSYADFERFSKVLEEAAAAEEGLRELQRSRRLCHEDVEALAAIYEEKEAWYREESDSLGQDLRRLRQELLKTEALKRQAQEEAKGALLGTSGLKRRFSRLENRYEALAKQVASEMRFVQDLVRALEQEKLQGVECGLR
Sequence of AP2-associated protein kinase 1 (Homo sapiens) (Q2M2I8 whole entry, looked up): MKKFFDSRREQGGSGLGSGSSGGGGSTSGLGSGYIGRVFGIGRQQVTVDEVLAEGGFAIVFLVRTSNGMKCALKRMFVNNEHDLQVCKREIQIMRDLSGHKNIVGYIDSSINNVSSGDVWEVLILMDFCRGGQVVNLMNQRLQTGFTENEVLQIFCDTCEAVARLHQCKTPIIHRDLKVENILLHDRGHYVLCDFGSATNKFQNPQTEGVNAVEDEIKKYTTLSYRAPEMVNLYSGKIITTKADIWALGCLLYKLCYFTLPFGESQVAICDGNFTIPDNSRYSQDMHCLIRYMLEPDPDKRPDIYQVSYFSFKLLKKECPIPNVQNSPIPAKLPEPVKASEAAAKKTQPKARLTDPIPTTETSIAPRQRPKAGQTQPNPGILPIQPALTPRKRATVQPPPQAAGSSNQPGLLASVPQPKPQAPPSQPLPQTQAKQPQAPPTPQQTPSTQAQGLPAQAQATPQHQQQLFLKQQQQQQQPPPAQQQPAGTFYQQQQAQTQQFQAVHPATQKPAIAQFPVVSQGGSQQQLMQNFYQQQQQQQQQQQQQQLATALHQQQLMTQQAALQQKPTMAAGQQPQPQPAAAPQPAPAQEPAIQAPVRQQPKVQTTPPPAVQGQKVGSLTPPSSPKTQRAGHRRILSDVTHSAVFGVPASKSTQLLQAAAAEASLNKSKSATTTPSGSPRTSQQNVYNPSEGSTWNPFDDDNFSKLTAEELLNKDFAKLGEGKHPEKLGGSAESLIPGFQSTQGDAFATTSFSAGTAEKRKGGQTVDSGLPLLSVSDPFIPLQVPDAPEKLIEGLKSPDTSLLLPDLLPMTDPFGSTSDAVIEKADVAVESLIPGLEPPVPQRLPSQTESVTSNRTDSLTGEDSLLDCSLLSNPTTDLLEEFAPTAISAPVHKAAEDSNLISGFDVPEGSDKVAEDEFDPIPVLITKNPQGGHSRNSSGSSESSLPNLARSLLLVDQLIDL

What is called ΔTm is the change in melting temperature against a reference sample. Turning to `N#CC1c2c([nH]c3c(Cl)c(Cl)ccc23)C(=O)NC12CCCCC2` (racemic), the ΔTm in [1] is 4.9 °C; in experiment [2], 0.4 °C; in experiment [3] it was 2.2 °C; in experiment [4], 1.1 °C; in experiment [5], 2.4 °C; in experiment [6], 5.7 °C. For the same molecule, the ΔTm in experiment [7] was -0.2 °C; in experiment [8] it was 4.9 °C; in experiment [9] it was 1.4 °C; in experiment [10], 3.4 °C.

As for `Cn1c2c(c3ccc(Cl)c(Cl)c31)C(C#N)C1(CCN(C(=O)OC(C)(C)C)CC1)NC2=O` (racemic), the ΔTm in experiment [1] turned out to be 0.6 °C; in experiment [2], 0 °C; in experiment [3], 0.6 °C; in experiment [4], 0 °C; in [5] it was 0.3 °C; in [6] it was 0 °C. Besides, the ΔTm in experiment [7] was -0.4 °C; in experiment [8], 0.8 °C; in experiment [9], -0.2 °C; in experiment [10] it was -0.2 °C.

As to `CCC1(CC)NC(=O)c2c(c3ccc(Cl)c(Cl)c3n2C)C1C#N` (stereo not given), the ΔTm in [1] was 3.4 °C; in experiment [2] it was 0.5 °C; in experiment [3] it was 2.6 °C; in experiment [4], 1.2 °C; in [5], 1.7 °C; in [6] it was 2.8 °C. The ΔTm is -0.1 °C in [7]; 5 °C in experiment [11]; 3.3 °C in experiment [8]; 2 °C in experiment [9]; 2.4 °C in [10].

Take `Cn1c2c(c3ccccc31)C(C#N)C(C)(C)NC2=O` (stereo not given): the ΔTm came to 1.3 °C in experiment [1]; 0.4 °C in [2]; 0.5 °C in [3]; 1.1 °C in experiment [4]; 0.6 °C in [5]; 1.4 °C in experiment [6]. In addition, the ΔTm in experiment [7] is 0.1 °C; in [11] it was 2.9 °C; in experiment [8], 0.9 °C; in experiment [9] it was -0.2 °C; in experiment [10], 0.6 °C.

For the molecule `CN1CCC2(CC1)NC(=O)c1c(c3ccc(Cl)c(Cl)c3n1C)C2C#N` (racemic), the ΔTm in experiment [1] turned out to be 7.2 °C; in experiment [2] it was 0.5 °C; in [3], 2.7 °C; in [4], 0.8 °C; in experiment [5] it was 0.9 °C; in experiment [6] it was 2.1 °C. For the same molecule, the ΔTm in experiment [7] turned out to be 0.2 °C; in experiment [11], 1.1 °C; in experiment [8] it was 7.7 °C; in [9], 5.2 °C; in experiment [10], 6.3 °C. The inhibition result in [12] and in experiment [13] was “inactive” in each case.

For `Cn1c2c(Cl)c(Cl)ccc2c2cc[nH]c(=O)c21`, the ΔTm in experiment [1] worked out at 3.6 °C; in experiment [2], 4.6 °C; in experiment [3], 6.2 °C; in experiment [4] it was 8.2 °C; in experiment [5] it was 4.6 °C; in [6] it was 3.2 °C. Moreover, the thermal shift (ΔTm) was 4 °C in experiment [7]; 10.1 °C in experiment [11]; 4 °C in [8]; 2.9 °C in experiment [9]; 3.4 °C in [10].

For `CC(=O)NCC1c2c(n(C)c3c(Cl)c(Cl)ccc23)C(=O)NC1(C)C` (racemic), the ΔTm is 0.7 °C in experiment [1]; 0.7 °C in experiment [2]; 0.9 °C in [3]; 0.4 °C in experiment [4]; 0.2 °C in experiment [5]; 1.4 °C in experiment [6]. Further, the ΔTm is 0.4 °C in [7]; 1.5 °C in experiment [11]; 1.1 °C in experiment [8]; 0.7 °C in experiment [9]; 0.8 °C in experiment [10].

For the molecule `Cn1c2c(c3ccc(Cl)c(Cl)c31)C(C#N)C1(CCOCC1)NC2=O` (stereo not given), the ΔTm in [1] came to 4.7 °C; in experiment [2] it was 0.6 °C; in [3] it was 2.7 °C; in [4], 2.3 °C; in experiment [5] it was 2.6 °C; in experiment [6] it was 2.8 °C. Further, the ΔTm in experiment [7] stood at 0 °C; in experiment [11] it was 2.6 °C; in experiment [8], 4.8 °C; in experiment [9] it was 2.2 °C; in [10], 3.1 °C.

On to `CC1(C)NC(=O)c2[nH]c3c(Cl)c(Cl)ccc3c2C1C#N` (stereo not given), for which the ΔTm in experiment [1] turned out to be 4 °C; in [2], 1.4 °C; in experiment [3] it was 3 °C; in experiment [4] it was 1.2 °C; in [5] it was 1.1 °C; in [6] it was 4.9 °C. Also, the ΔTm in experiment [7] came out at 0.1 °C; in [11], 6.8 °C; in experiment [8], 3.5 °C; in experiment [9], 2.3 °C; in experiment [10], 2 °C.

In the case of `Cn1c2c(c3ccc(Cl)c(Cl)c31)C(C#N)C1(CCCC1)NC2=O` (stereo not given), the ΔTm in [1] was determined as 3.8 °C; in experiment [2], 0.5 °C; in experiment [3], 2 °C; in experiment [4] it was 1.3 °C; in [5], 1.5 °C; in experiment [6], 3.3 °C. The ΔTm is 0.1 °C in experiment [7]; 2.2 °C in [11]; 3.8 °C in experiment [8]; 1.6 °C in experiment [9]; 1.5 °C in [10].

As for `CCN1CCC2(CC1)NC(=O)c1c(c3ccc(Cl)c(Cl)c3n1C)C2C#N` (racemic), the ΔTm in experiment [1] is 7.1 °C; in experiment [2] it was 0 °C; in [3] it was 1.6 °C; in [4], -0.5 °C; in [5], 0.2 °C; in experiment [6], 1.8 °C. Further, the ΔTm in experiment [7] was determined as 0.2 °C; in [11], 0.3 °C; in experiment [8], 7.4 °C; in [9] it was 3.9 °C; in experiment [10], 4.6 °C.

As for `Cn1c2c(c3ccc(Cl)c(Cl)c31)C(C#N)C(C)(C)NC2=O` (stereo not given), the ΔTm in [1] stood at 6.2 °C; in [2], 1.8 °C; in [3], 5.8 °C; in [4] it was 2.8 °C; in experiment [5], 2.2 °C; in experiment [6], 4.3 °C. The ΔTm in [7] was found to be 2.3 °C; in [11], 8.1 °C; in [8], 5.7 °C; in [9] it was 3.6 °C; in experiment [10], 3.4 °C.

For the molecule `Cn1c2c(Cl)c(Cl)ccc2c2cn[nH]c(=O)c21`, the ΔTm was found to be 2.3 °C in experiment [1]; 1.7 °C in experiment [2]; 3.5 °C in experiment [3]; 5.3 °C in experiment [4]; 3.9 °C in [5]; 0.9 °C in experiment [6]. The ΔTm amounted to 1.4 °C in experiment [7]; 10.4 °C in experiment [11]; 1.6 °C in experiment [8]; 1.6 °C in [9]; 4 °C in experiment [10].

On to `Cn1c2c(c3ccc(Cl)c(Cl)c31)C(CN)C(C)(C)NC2=O` (racemic), for which the ΔTm in experiment [1] was found to be 3.7 °C; in [2], 0.4 °C; in experiment [3] it was 7.5 °C; in experiment [4] it was 1.7 °C; in experiment [5], 0.8 °C; in experiment [6], 2.8 °C. Moreover, the ΔTm came to 0.7 °C in experiment [7]; 3 °C in experiment [11]; 3.6 °C in [8]; 3.2 °C in [9]; 3.6 °C in experiment [10].

`Cn1c2c(Cl)c(Cl)ccc2c2cc(N)[nH]c(=O)c21`: the ΔTm in experiment [1] worked out at 3.6 °C; in experiment [2], 3.1 °C; in [3] it was 6.9 °C; in [4] it was 5.2 °C; in experiment [5], 2 °C; in experiment [6] it was 2.1 °C. The ΔTm in experiment [7] turned out to be 1.2 °C; in experiment [11], 7.9 °C; in experiment [8] it was 4 °C; in experiment [9], 3 °C; in [10] it was 2.6 °C.

(Values after ChEMBL document CHEMBL1944596, “7,8-dichloro-1-oxo-β-carbolines as a versatile scaffold for the development of potent and selective kinase inhibitors with unusual binding modes” (J Med Chem, 2012).)
